Hits are enriched below; roughly 0.27% of the tested compounds scored in any of these assays.
XiGFP reactiv = activators of inactive X chromosome reactivation, primary screen, imaging, XiGFP fibroblasts, GFP high-content imaging, set 2 | XiGFP mouse fibroblasts, % GFP-positive cells imaging, 3 d; cells co-treated with 5-aza-dC sensitizer; scaled so ellipticine positive control = 100% | activation, % at 7.58 µM | 360,000 compounds, 0.055% hits | AID 743238, 2013;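 active means mean normalized replicate activation at least 10% and every replicate at or above 10%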;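 further: 0% = median of on-plate neutral control wells and 100% = ellipticine 6 µM median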
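Assay system: SV40-immortalized XiGFP fibroblast cells, line 68-5-11; buffer or medium: DMEM plus 5-aza-dC sensitizer; compound: one concentration, pinned; timing: compounds 3 days, fix/stain 15 min at room temperature; benchmarks: positive control ellipticine, 6 µM final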
ERAP1 HTS inh = human ERAP1 aminopeptidase inhibitors, primary screen, biochemical, single point, plate reader | Endoplasmic reticulum aminopeptidase 1 (Homo sapiens), Q9NZ08 | recombinant ERAP1, Leu-AMC fluorescence, 60 min | inhibition, % at 10.7 µM | 340,000 compounds, 0.15% hits;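 active means mean replicate inhibition of at least 30%, or all replicates individually reaching that 30% level; inactive means mean below 30% and not every replicate reaching it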;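 further: 0% = neutral control wells and 100% = L-leucinethiol positive control wells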
Target sequence (Q9NZ08 whole entry, looked up): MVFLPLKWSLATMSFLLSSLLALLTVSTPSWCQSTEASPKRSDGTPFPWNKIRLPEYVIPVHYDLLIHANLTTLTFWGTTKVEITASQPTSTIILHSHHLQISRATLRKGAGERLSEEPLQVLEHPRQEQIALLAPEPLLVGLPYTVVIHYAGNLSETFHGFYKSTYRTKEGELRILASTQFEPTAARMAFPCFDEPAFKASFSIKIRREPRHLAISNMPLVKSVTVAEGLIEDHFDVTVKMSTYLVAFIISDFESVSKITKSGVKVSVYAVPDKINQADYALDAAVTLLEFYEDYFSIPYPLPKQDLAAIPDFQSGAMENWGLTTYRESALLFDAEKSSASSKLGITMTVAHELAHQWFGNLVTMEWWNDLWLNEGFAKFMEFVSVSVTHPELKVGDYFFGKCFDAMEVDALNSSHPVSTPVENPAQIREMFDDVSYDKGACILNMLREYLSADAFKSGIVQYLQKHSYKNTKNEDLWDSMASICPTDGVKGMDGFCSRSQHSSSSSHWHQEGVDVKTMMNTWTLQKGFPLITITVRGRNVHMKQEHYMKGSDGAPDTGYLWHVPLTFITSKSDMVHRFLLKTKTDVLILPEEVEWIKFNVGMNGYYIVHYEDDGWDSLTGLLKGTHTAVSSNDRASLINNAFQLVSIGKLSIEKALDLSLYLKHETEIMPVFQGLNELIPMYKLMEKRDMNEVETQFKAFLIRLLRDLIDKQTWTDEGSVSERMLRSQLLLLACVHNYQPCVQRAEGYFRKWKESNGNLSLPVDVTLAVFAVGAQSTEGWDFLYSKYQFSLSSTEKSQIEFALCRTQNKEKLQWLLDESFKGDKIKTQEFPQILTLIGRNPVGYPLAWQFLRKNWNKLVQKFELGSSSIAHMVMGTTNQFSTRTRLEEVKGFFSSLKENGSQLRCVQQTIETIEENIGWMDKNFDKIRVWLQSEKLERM
PvdQ inh = P. aeruginosa PvdQ acylase inhibitors, primary screen, biochemical, fluorescence, plate reader and imaging, single point; purified PvdQ acylase; inhibition, % at 10 µM; 340,000 compounds, 0.063% hits; in the data active means inhibition above about 30%, passing the limit was not always enough;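 further: 0% = vehicle neutral wells and 100% = reference inhibitor wells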
CaV13 ICDI inh = Disruptors of the CACNA1D IQ motif to Ca2+-dependent inactivation inhibitor domain association, primary screening, Förster resonance energy transfer in intact living …; HEK cells, CFP/YFP FRET ICDI-IQ, plate reader, 10 min; percent FRET-ratio fall versus neutral wells; inhibition, % at 12.3 µM; 340,000 compounds, 0.098% hits;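 active means mean replicate inhibition of at least 30% and at least 1% of replicates passing that level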;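 further: 0% = median of the neutral control wells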
Numbers without * were called inactive; i = inactive; ? = inconclusive; · = no result shown; + = active, no number.

SMILES	XiGFP reactiv	ERAP1 HTS inh	PvdQ inh	CaV13 ICDI inh
Cc1c(C(=O)NCc2cccc(C(F)(F)F)c2)sc(=O)n1Cc1ccc(C(=O)N(C)C)cc1	0	·	·	47*
CNC(=O)/C(C#N)=C\c1ccc(CNS(=O)(=O)c2ccc(Cl)cc2)o1	0	33*	-1	-4
C[C@H]1CN(C)C(=O)c2cccc(N)c2O[C@@H]1CN(C)C(=O)OC(C)(C)C	0	·	·	·
COCCNC(=S)N/N=C/c1ccc(-c2ccc([N+](=O)[O-])cc2)o1	2	3	-8	+
O=C1N[C@@H](Cc2ccccc2)[C@@H](c2ccco2)O1	0	12	49*	-9
COc1ccc(CN(C)C[C@H]2OCCCC[C@@H](C)Oc3ccc(NC(=O)C4CCCCC4)cc3C(=O)N([C@@H](C)CO)C[C@H]2C)cc1	0	2	·	·
CCc1cccc(C)c1NC(=S)NCc1ccc2c(c1)cc(C)n2C	0	3	-13	57*
Cc1cccn2c(=O)c3cc(C(=O)NCc4ccc(F)cc4)c(=N)n(CCCN4CCOCC4)c3nc12	?	-29	-5	116*
Cc1ccc(S(=O)(=O)Nc2ccc(Nc3ccccc3)cc2)cc1	0	-4	-14	68*
O=C(C[C@@H]1C=C[C@@H](NC(=O)C2CC2)[C@H](CO)O1)NC1CCC1	-1	0	·	·
CC1CC(OCC(O)C[N+]2(C)CCOCC2)CC(C)(C)C1 (stereo not given)	0	109*	-12	-4
O=S(=O)(Nc1cccc(-c2cn3c(n2)SCC3)c1)c1ccccc1	0	46*	-14	-6
C#CCSc1ncc(-c2ccccc2)cn1	0	-2	48*	-4
CCOC(=O)C(Cc1ccnc2ccccc12)=NO	1	3	-22	-6
CN(CC(=O)Nc1cccc(F)c1)C(=O)Cn1c(=O)cnc2ccccc21	0	-10	-4	-5
COC(=O)C[C@@H]1C[C@@H]2c3cc(NC(=O)Nc4ccc(C(F)(F)F)cc4)ccc3O[C@@H]2[C@@H](CO)O1	0	·	·	·
C[C@@H]1CN([C@@H](C)CO)C(=O)c2cc(NC(=O)Nc3ccccc3)ccc2O[C@@H]1CN(C)C(=O)NC1CCCCC1	0	-3	·	·
CC(=O)N1CC(=O)N2[C@H](CO)[C@H](c3ccc(-c4ccc(C#N)cc4)cc3)[C@@H]2C1	0	·	·	·
Cc1ccc(NC(=O)/C=C/c2ccc([N+](=O)[O-])s2)c(C)c1	37*	-3	-5	-16
CC(=O)Nc1cc2c(ccc3ccccc32)oc1=O	0	5	-7	-4
Cc1ccc(OCC(=O)NNc2c3ccccc3nc3ccccc23)cc1	0	-5	4	48*
Cc1cccc(NC(=O)/C=C/c2ccc([N+](=O)[O-])s2)c1	81*	1	-5	-2
CCN(Cc1nc2cc(Cl)ccc2c(=O)[nH]1)C(=O)c1cc(C2CC2)nn1-c1ccccc1	0	-1	-4	·
CCN(c1ccccc1)S(=O)(=O)c1ccc(OC)c(NC(=O)CN(C)C)c1	0	0	10	+
COc1ccc(CN2CC3(CCN(C(=O)Nc4cccc(F)c4)CC3)c3c([nH]c4cc(OC)ccc34)[C@@H]2CO)cc1	0	·	·	·
SMILES	XiGFP reactiv	ERAP1 HTS inh	PvdQ inh	CaV13 ICDI inh
CCN1C=C(C(=O)OC)C(c2cccc(OC)c2OC)C(C(=O)OC)=C1	0	-145	-7	+
Cc1ccc2c(c1)S/C(=C/c1ccc[n+](C)c1)N2CCO	0	52*	5	0
COC1C(CO)OC(n2c3c(Cl)cccc3c3c4c(c5c6cccc(Cl)c6[nH]c5c32)C(=O)NC4=O)C(O)C1O (stereo not given)	23*	-7	-10	-11
C[C@H](CO)N1C[C@H](C)[C@@H](CN(C)C(=O)C2CCCCC2)Oc2ncc(-c3cccnc3)cc2C1=O	0	·	·	·
C[C@H]1CN([C@@H](C)CO)C(=O)c2cccc(NS(=O)(=O)c3cn(C)cn3)c2O[C@H]1CN(C)Cc1ccncc1	-1	2	·	·
Nc1ccc(C#Cc2ccc3c(=O)c4ccccc4oc3c2)cc1	0	1	-2	106*
COc1ccccc1OCCNC(=O)C1CCCCC1	5	32*	-11	-3
Cc1ccc2c(c1)N(C(=O)CCC(=O)NCCCN1CCOCC1)CC(C)O2 (stereo not given)	0	4	-18	47*
CCc1c(C)c2cc(Cl)c(O)c(CN(C)C)c2oc1=O	·	-102	-3	-5
Fc1ccccc1-c1ccc(/C=N/Nc2nc3ccccc3[nH]2)o1	0	3	-10	54*
CCOC(=O)C1CCN(S(=O)(=O)c2ccc3c(c2)CC(=O)N3C)CC1	0	101*	6	2
CC(/C=C1\SC(=S)N(C(C(=O)O)c2ccccc2)C1=O)=C\c1ccccc1 (stereo not given)	0	30*	-4	-6
N#C/C(=C/c1ccc(-c2ccc(S(N)(=O)=O)cc2)o1)c1nc2ccccc2s1	92*	·	0	-12
C1CCCCCC2(CCCCC1)OCC(CN1CCOCC1)O2 (stereo not given)	0	·	-21	-3
CNC[C@@H]1Oc2ccc(NS(C)(=O)=O)cc2C(=O)N(C)C[C@@H]1C	0	·	·	·
COc1ccc2nc(C)cc(NCc3ccc(F)cc3)c2c1	97*	0	-14	-10
C[C@@H]1CCCCO[C@@H](CN(C)C(=O)c2ccncc2)[C@@H](C)CN([C@H](C)CO)C(=O)c2cc(NS(=O)(=O)c3ccc(F)cc3)ccc2O1	0	-1	·	·
Cc1ccc(NC(=O)/C=C/c2ccc([N+](=O)[O-])s2)cc1	97*	·	-10	-4
COc1ccc(CCC(=O)NC2CCCc3ccccc32)cc1OC (stereo not given)	0	32*	-5	-7
CC(=O)N(C)C[C@H]1Oc2ccc(N(C)C)cc2C(=O)N(C)C[C@H]1C	0	·	·	·
C[C@@H]1CN([C@@H](C)CO)C(=O)c2cc(NC(=O)Nc3ccc4c(c3)OCO4)ccc2O[C@@H]1CN(C)Cc1ccccc1	0	-2	·	·
Cn1cnc(Sc2ncnc3nc[nH]c23)c1[N+](=O)[O-]	0	41*	-18	-3
Cc1c(C(=O)NCc2ccc3c(c2)OCCO3)sc(=O)n1Cc1ccccc1C(F)(F)F	0	·	·	11
CS(=O)(=O)N(CC(=O)N1CCOCC1)c1ccc(Cl)cc1	0	-4	-11	-21
C[n+]1cccc(C(=O)NCC2CCCO2)c1 (stereo not given)	0	99*	-23	-5
SMILES	XiGFP reactiv	ERAP1 HTS inh	PvdQ inh	CaV13 ICDI inh
CC(=O)c1cc2c(ccc3ccccc32)oc1=O	3	-8	-2	+
CN(C)S(=O)(=O)c1ccc2c(c1)/C(=C/c1cc3c([nH]1)CCCC3)C(=O)N2	113*	1	-7	-7
O=C(O)CCC(=O)Nc1ccc(F)cc1	·	·	-1	-6
C[C@@H]1CCCCO[C@H](CN(C)Cc2ccc(C(=O)O)cc2)[C@@H](C)CN([C@@H](C)CO)C(=O)c2cc(NC(=O)Nc3ccccc3)ccc2O1	0	-6	·	·
C[C@@H]1CN([C@@H](C)CO)C(=O)c2cc(C#CC(C)(C)O)cnc2O[C@H]1CN(C)C(=O)CC1CC1	-1	0	·	·
CC(=O)N(C)C[C@@H]1Oc2cc(C#CC3CCCC3)ccc2S(=O)(=O)N([C@@H](C)CO)C[C@H]1C	0	-10	·	·
CCN(CC)Cc1c(O)ccc2cc(-c3nc4ccccc4n3C)c(=O)oc12	0	91*	-1	25

Screens as filed in PubChem BioAssay.
